The target in test [1] is Atrial natriuretic peptide receptor (Homo sapiens) (UniProt P20594+P16066+P17342). The test can be described thus: Selectivity factor, ratio of NVR and VR relative binding potency. Format: protein assay. To be noted: Oryctolagus cuniculus.
The target in test [2] is T1, Atrial natriuretic peptide receptor 3 (Homo sapiens) (UniProt P17342).
T1 sequence (whole entry): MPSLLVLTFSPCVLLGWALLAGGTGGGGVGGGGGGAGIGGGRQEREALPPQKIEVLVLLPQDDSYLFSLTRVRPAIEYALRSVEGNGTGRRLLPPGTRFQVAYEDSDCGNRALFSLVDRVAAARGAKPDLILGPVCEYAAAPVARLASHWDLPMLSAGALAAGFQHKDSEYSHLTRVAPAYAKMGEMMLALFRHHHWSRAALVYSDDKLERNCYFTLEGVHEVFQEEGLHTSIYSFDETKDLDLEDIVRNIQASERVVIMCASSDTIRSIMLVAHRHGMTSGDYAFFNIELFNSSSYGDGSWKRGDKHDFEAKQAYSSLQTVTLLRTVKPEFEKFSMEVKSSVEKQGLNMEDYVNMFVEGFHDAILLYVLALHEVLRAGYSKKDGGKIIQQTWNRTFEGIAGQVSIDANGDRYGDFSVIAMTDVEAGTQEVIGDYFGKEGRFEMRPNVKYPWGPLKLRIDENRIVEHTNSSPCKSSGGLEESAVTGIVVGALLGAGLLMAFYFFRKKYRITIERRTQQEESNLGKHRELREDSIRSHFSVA
The test can be described thus: Binding affinity for non-vasorelaxant receptor by competitive displacement of [125I]-AP(103-126) from rabbit lung membranes. The class given is tissue-based. To be noted: Oryctolagus cuniculus, Membrane, target entry is the homologue from another species. For orientation: Displacement assays read how much labelled ligand stays bound in the presence of the test substance.

The next test is filed under the species Oryctolagus cuniculus. The experiment in a line: Binding affinity for vasorelaxant receptor by competitive displacement of [125I]-AP(103-126) from rabbit lung membranes. The class given is tissue-based. The conditions noted are these: Membrane.
Test [3] in a line: Apparent binding constant for vasorelaxant subclass of receptors. Further details: species or system Oryctolagus cuniculus. The essentials:
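Competitive binding assay on rabbit lung membranes, using atrial peptide analogues.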

Positions of bridges follow the written chain, without caps; N, C: chain ends. Non-standard residues stand in square brackets, D forms with d. Residues, ends and D or L forms follow the SMILES beside them. ξ: configuration not given here. Nva = CCC[C@H](N)C(=O)O; ξA = CC(N)C(=O)O

For the compound `CC[C@H](C)[C@@H]1NC(=O)[C@H](CCCN=C(N)N)NC(=O)[C@H](CC(=O)O)NC(=O)[C@H]([C@@H](C)CC)NC(=O)[C@H](CCCN=C(N)N)NC(=O)CNC(=O)CNC(=O)[C@H](Cc2ccccc2)NC(=O)C(C)NC(=O)[C@@H](NC(=O)[C@@H](N)CO)CSSC[C@@H](C(=O)N[C@@H](CO)C(=O)N[C@@H](Cc2ccccc2)C(=O)N[C@@H](CCCN=C(N)N)C(N)=O)NC(=O)C(C)NC(=O)CNC(=O)[C@H](CC(C)C)NC(=O)CNC(=O)[C@H](CO)NC(=O)[C@H](CCC(N)=O)NC(=O)[C@H](C)NC(=O)CNC1=O` (some centres undefined) (H-SC[ξA]FGGRIDRIGAQSGLG[ξA]CSFR-NH2; disulfide 2-20), the Ratio in test [1] was determined as 464. The figures for the Relative potency (in test [2]; in the test listed under Oryctolagus cuniculus) were 1.3 and 0.0028, respectively.
In the same order, the values of `CC[C@H](C)[C@@H]1NC(=O)[C@H](CCCN=C(N)N)NC(=O)[C@H](CC(=O)O)NC(=O)[C@H]([C@@H](C)CC)NC(=O)[C@H](CCCN=C(N)N)NC(=O)[C@@H](NC(=O)CNC(=O)[C@H](Cc2ccccc2)NC(=O)[C@H](C)NC(=O)[C@H](CO)NC(=O)[C@@H](N)CO)CSSC[C@@H](C(=O)NCC(=O)N[C@@H](CC(C)C)C(=O)NCC(=O)N[C@@H](C)C(=O)N[C@@H](CC(N)=O)C(=O)N[C@@H](CO)C(=O)N[C@@H](Cc2ccccc2)C(=O)N[C@@H](CCCN=C(N)N)C(N)=O)NC(=O)[C@H](CCC(N)=O)NC(=O)[C@H](C)NC(=O)CNC1=O` (H-SSAFGCRIDRIGAQCGLGANSFR-NH2; disulfide 6-15) are 485, 0.63 and 0.0013.
Regarding `CC[C@H](C)[C@@H]1NC(=O)[C@H](CCCN=C(N)N)NC(=O)[C@H](CC(=O)O)NC(=O)[C@H]([C@@H](C)CC)NC(=O)[C@H](CCCN=C(N)N)NC(=O)[C@@H](NC(=O)CNC(=O)[C@H](Cc2ccccc2)NC(=O)[C@H](CSC)NC(=O)[C@H](CO)NC(=O)[C@@H](N)CO)CSSC[C@@H](C(=O)NCC(=O)N[C@@H](CC(C)C)C(=O)NCC(=O)N[C@@H](CSC)C(=O)N[C@@H](CC(N)=O)C(=O)N[C@@H](CO)C(=O)N[C@@H](Cc2ccccc2)C(=O)N[C@@H](CCCN=C(N)N)C(N)=O)NC(=O)[C@H](CCC(N)=O)NC(=O)[C@H](C)NC(=O)CNC1=O` (H-SSC(Me)FGCRIDRIGAQCGLGC(Me)NSFR-NH2; disulfide 6-15), the Ratio in test [1] is 369. Also, the results for the Relative potency (in test [2]; in the test listed under Oryctolagus cuniculus) were 0.59 and 0.0016, respectively.
For `CC[C@H](C)[C@@H]1NC(=O)[C@H](CCCN=C(N)N)NC(=O)[C@H](CC(=O)O)NC(=O)[C@H]([C@@H](C)CC)NC(=O)[C@H](CCCN=C(N)N)NC(=O)CNC(=O)CNC(=O)[C@H](Cc2ccccc2)NC(=O)[C@@H](NC(=O)[C@H](CO)NC(=O)[C@@H](N)CO)CSSC[C@@H](C(=O)N[C@@H](CSC)C(=O)N[C@@H](CC(N)=O)C(=O)N[C@@H](CO)C(=O)N[C@@H](Cc2ccccc2)C(=O)N[C@@H](CCCN=C(N)N)C(N)=O)NC(=O)[C@H](CC(C)C)NC(=O)CNC(=O)[C@H](CO)NC(=O)[C@H](CCC(N)=O)NC(=O)[C@H](C)NC(=O)CNC1=O` (H-SSCFGGRIDRIGAQSGLCC(Me)NSFR-NH2; disulfide 3-18), the Ratio in test [1] is 32. For the same compound, the Relative potency in test [2] amounted to 1.3; in the test filed under Oryctolagus cuniculus, 0.041.
Regarding `CC[C@H](C)[C@@H]1NC(=O)[C@H](CCCN=C(N)N)NC(=O)[C@H](CC(=O)O)NC(=O)[C@H]([C@@H](C)CC)NC(=O)[C@H](CCCN=C(N)N)NC(=O)CNC(=O)CNC(=O)[C@H](Cc2ccccc2)NC(=O)[C@@H](NC(=O)[C@H](CO)NC(=O)[C@@H](N)CO)CSSC[C@@H](C(=O)N[C@@H](CO)C(=O)N[C@@H](CC(N)=O)C(=O)N[C@@H](CO)C(=O)N[C@@H](Cc2ccccc2)C(=O)N[C@@H](CCCN=C(N)N)C(N)=O)NC(=O)[C@H](CC(C)C)NC(=O)CNC(=O)[C@H](CO)NC(=O)[C@H](CCC(N)=O)NC(=O)[C@H](C)NC(=O)CNC1=O` (H-SSCFGGRIDRIGAQSGLCSNSFR-NH2; disulfide 3-18), the Ratio in test [1] was 23. Also, the results for the Relative potency (in test [2]; in the test listed under Oryctolagus cuniculus) were 1.3 and 0.056, respectively.
In the same order, the values of `CCC[C@H](NC(=O)[C@@H]1CSSC[C@H](NC(=O)[C@H](CO)NC(=O)[C@@H](N)CO)C(=O)N[C@@H](Cc2ccccc2)C(=O)NCC(=O)NCC(=O)N[C@@H](CCCN=C(N)N)C(=O)N[C@@H]([C@@H](C)CC)C(=O)N[C@@H](CC(=O)O)C(=O)N[C@@H](CCCN=C(N)N)C(=O)N[C@@H]([C@@H](C)CC)C(=O)NCC(=O)N[C@@H](C)C(=O)N[C@@H](CCC(N)=O)C(=O)N[C@@H](CO)C(=O)NCC(=O)N[C@@H](CC(C)C)C(=O)N1)C(=O)N[C@@H](CC(N)=O)C(=O)N[C@@H](CO)C(=O)N[C@@H](Cc1ccccc1)C(=O)N[C@@H](CCCN=C(N)N)C(N)=O` (H-SSCFGGRIDRIGAQSGLC[Nva]NSFR-NH2; disulfide 3-18) are 13, 0.63 and 0.047.
For `CC[C@H](C)[C@@H]1NC(=O)[C@H](CCCN=C(N)N)NC(=O)[C@H](CC(=O)O)NC(=O)[C@H]([C@@H](C)CC)NC(=O)[C@H](CCCN=C(N)N)NC(=O)CNC(=O)CNC(=O)[C@H](Cc2ccccc2)NC(=O)[C@@H](NC(=O)[C@H](CO)NC(=O)[C@@H](N)CO)CSSC[C@@H](C(=O)NC(C)C(=O)N[C@@H](CC(N)=O)C(=O)N[C@@H](CO)C(=O)N[C@@H](Cc2ccccc2)C(=O)N[C@@H](CCCN=C(N)N)C(N)=O)NC(=O)[C@H](CC(C)C)NC(=O)CNC(=O)[C@H](CO)NC(=O)[C@H](CCC(N)=O)NC(=O)[C@H](C)NC(=O)CNC1=O` (some centres undefined) (H-SSCFGGRIDRIGAQSGLC[ξA]NSFR-NH2; disulfide 3-18), the Ratio in test [1] is 6. In addition, the figures for the Relative potency (in test [2]; in the test filed under Oryctolagus cuniculus) were 0.94 and 0.16, respectively.
For `CC[C@H](C)[C@@H]1NC(=O)[C@H](CCCN=C(N)N)NC(=O)[C@H](CC(=O)O)NC(=O)[C@H]([C@@H](C)CC)NC(=O)[C@H](CCCN=C(N)N)NC(=O)[C@@H](NC(=O)CNC(=O)[C@H](Cc2ccccc2)NC(=O)CNC(=O)[C@H](CO)NC(=O)[C@@H](N)CO)CSSC[C@@H](C(=O)NCC(=O)N[C@@H](CC(C)C)C(=O)NCC(=O)NCC(=O)N[C@@H](CC(N)=O)C(=O)N[C@@H](CO)C(=O)N[C@@H](Cc2ccccc2)C(=O)N[C@@H](CCCN=C(N)N)C(N)=O)NC(=O)[C@H](CCC(N)=O)NC(=O)[C@H](C)NC(=O)CNC1=O` (H-SSGFGCRIDRIGAQCGLGGNSFR-NH2; disulfide 6-15), the Ratio in test [1] was found to be 118. In addition, the Relative potency in test [2] was 1.3; in the test listed under Oryctolagus cuniculus, 0.011. Moreover, in test [3], the Ki is 7.4 nM.
As to `CC[C@H](C)[C@@H]1NC(=O)[C@H](CCCN=C(N)N)NC(=O)[C@H](CC(=O)O)NC(=O)[C@H]([C@@H](C)CC)NC(=O)[C@H](CCCN=C(N)N)NC(=O)[C@@H](NC(=O)CNC(=O)[C@H](Cc2ccccc2)NC(=O)CNC(=O)[C@H](CO)NC(=O)[C@@H](N)CO)CSSC[C@@H](C(=O)N[C@@H](CC(C)C)C(=O)NCC(=O)NCC(=O)N[C@@H](CC(N)=O)C(=O)N[C@@H](CO)C(=O)N[C@@H](Cc2ccccc2)C(=O)N[C@@H](CCCN=C(N)N)C(N)=O)NC(=O)[C@H](CO)NC(=O)[C@H](CCC(N)=O)NC(=O)[C@H](C)NC(=O)CNC1=O` (H-SSGFGCRIDRIGAQSCLGGNSFR-NH2; disulfide 6-16), in test [1], the Ratio amounted to 1120. The Relative potency in test [2] came out at 0.81; in the test listed under Oryctolagus cuniculus, 0.00072.
As to `CC[C@H](C)[C@@H]1NC(=O)[C@H](CCCN=C(N)N)NC(=O)[C@H](CC(=O)O)NC(=O)[C@H]([C@@H](C)CC)NC(=O)[C@H](CCCN=C(N)N)NC(=O)[C@@H](NC(=O)CNC(=O)[C@H](Cc2ccccc2)NC(=O)[C@H](CO)NC(=O)[C@H](CO)NC(=O)[C@@H](N)CO)CSSC[C@@H](C(=O)NCC(=O)N[C@@H](CC(C)C)C(=O)NCC(=O)N[C@@H](CO)C(=O)N[C@@H](CC(N)=O)C(=O)N[C@@H](CO)C(=O)N[C@@H](Cc2ccccc2)C(=O)N[C@@H](CCCN=C(N)N)C(N)=O)NC(=O)[C@H](CCC(N)=O)NC(=O)[C@H](C)NC(=O)CNC1=O` (H-SSSFGCRIDRIGAQCGLGSNSFR-NH2; disulfide 6-15), the Ratio in test [1] stood at 293. The figures for the Relative potency (in test [2]; in the test filed under Oryctolagus cuniculus) were 0.44 and 0.0015, respectively.
In the same order, the values of `CCC[C@H](NC(=O)CNC(=O)[C@H](CC(C)C)NC(=O)CNC(=O)[C@@H]1CSSC[C@H](NC(=O)CNC(=O)[C@H](Cc2ccccc2)NC(=O)[C@H](CCC)NC(=O)[C@H](CO)NC(=O)[C@@H](N)CO)C(=O)N[C@@H](CCCN=C(N)N)C(=O)N[C@@H]([C@@H](C)CC)C(=O)N[C@@H](CC(=O)O)C(=O)N[C@@H](CCCN=C(N)N)C(=O)N[C@@H]([C@@H](C)CC)C(=O)NCC(=O)N[C@@H](C)C(=O)N[C@@H](CCC(N)=O)C(=O)N1)C(=O)N[C@@H](CC(N)=O)C(=O)N[C@@H](CO)C(=O)N[C@@H](Cc1ccccc1)C(=O)N[C@@H](CCCN=C(N)N)C(N)=O` (H-SS[Nva]FGCRIDRIGAQCGLG[Nva]NSFR-NH2; disulfide 6-15) are 286, 0.26 and 0.00091.

(Values after ChEMBL document CHEMBL1124687, “Analogues of atriopeptin(103-125)amide having high binding selectivity” (J Med Chem, 1989).)
